Results from different studies.
Protocols differ between the studies behind these lines.
Target: Serine/threonine-protein kinase PLK2 (PLK2, Homo sapiens, UniProt Q9NYY3)

COc1ccnn2ncc(-c3ccnc(N(C)C)n3)c12 gave a remaining binding of 93% (binding; 1 µM).
The remaining binding of CCS(=O)(=O)c1cc2cc(C[C@@](O)(CC(C)(C)c3ccc(F)cc3C(N)=O)C(F)(F)F)[nH]c2cn1 is reported as 100% (cell-free assay; competition with immobilised ligand; 1 µM).
With C[C@@H]1CCN(c2nccc(-c3cnn4ncccc34)n2)C1 the remaining binding was 88% (binding; 1 µM).
NS(=O)(=O)c1cc(NC(=O)C2(c3ccccc3Cl)CC2)ccc1Oc1cccc(Cl)c1 has a remaining binding of 84% (cell-free assay; competition with immobilised ligand; 1 µM).
For O=C(c1ccc(Nc2ncc(Cl)c(-c3cc4ccccc4s3)n2)cc1)N1CCC(N2CCCC2)CC1, the remaining binding was 68% (binding; competition with immobilised ligand; 1 µM).
CS(=O)(=O)NCC[C@H](NC(=O)c1cncc2c1cnn2-c1ccc(F)cc1)c1ccnc(S(C)(=O)=O)c1 has a remaining binding of 100% (cell-free assay; competition with immobilised ligand; 1 µM).
The remaining binding of c1cncc(-c2cccc(Nc3nccc(NC4CCCCC4)n3)c2)c1 is reported as 100% (binding; competition with immobilised ligand; 10 µM).
CN(C)c1nccc(-c2cnn3ncccc23)n1 has a remaining binding of 100% (binding; 1 µM).
CNC(=O)[C@@H]1CC[C@@H](n2c(-c3ccc4cnccc4c3)nc3ccc(C(=O)NCc4cccc(C(N)=O)c4)cc32)C1 has a remaining binding of 96% (binding; competition with immobilised ligand; 1 µM).
The remaining binding of Cc1nc(C2CCN(C(=O)c3ccc(OC(F)(F)F)cc3N)CC2)c2ncc(N3CCN(C)CC3)cc2n1 is reported as 74% (cell-free assay; competition with immobilised ligand; 1 µM).
The remaining binding of O=C(c1ccc(Nc2nccc(-c3cc4ccccc4s3)n2)cc1)N1CCC(N2CCCC2)CC1 is reported as 96% (binding; competition with immobilised ligand; 1 µM).
F[C@@H]1CCN(c2nccc(-c3cnn4ncccc34)n2)C1 gave a remaining binding of 100% (binding; 1 µM).
With C[C@@H]1CN(c2cc(-c3n[nH]c4ccc(OC5(C)CC5)cc34)ncn2)C[C@H](C)O1 the remaining binding was 76% (cell-free assay; competition with immobilised ligand; 0.1 µM).
CN(c1nccc(-c2cnn3ncccc23)n1)C1CC1 has a remaining binding of 88% (binding; 1 µM).
The remaining binding of Nc1ncc2c(n1)-c1c([nH]c3ccc(C#CC4CC4)cc13)CCCC2 is reported as 91% (binding; competition with immobilised ligand; 1 µM).
O=C(NCCCN1CCOCC1)c1ccc(Nc2ncc(Cl)c(-c3ccc(Cl)s3)n2)cc1 gave a remaining binding of 5.9% (binding; competition with immobilised ligand; 1 µM).
With CNC(=O)Nc1ccc2c(c1)CC[C@@]21OC(=O)N(CC(=O)N(Cc2ccc(F)cc2)[C@@H](C)C(F)(F)F)C1=O the remaining binding was 91% (cell-free assay; competition with immobilised ligand; 1 µM).
N[C@H]1CCN(c2nccc(-c3cnn4ncccc34)n2)C1 has a remaining binding of 71% (binding; 1 µM).
The remaining binding of COc1ncc2cc3ccccc3nc2c1C#N is reported as 45% (cell-free assay; competition with immobilised ligand; 5 µM).
With O=C(Nc1c[nH]nc1C(=O)NC1CCNCC1)c1cc(F)cc(F)c1 the remaining binding was 92% (binding; competition with immobilised ligand; 1 µM).
